Data taken from ChEMBL document CHEMBL1155010, “Synthesis and biological evaluation of substituted [18F]imidazo[1,2-a]pyridines and [18F]pyrazolo[1,5-a]pyrimidines for the study of the peripheral benzodiazepine receptor using positron emission tomography” (J Med Chem, 2008).

Columns and labels:
Lung [1] = test: Biodistribution in Sprague-Dawley rat lungs assessed per gram of tissue at 1 MBq, iv after 4 hrs; format: ADME, organism-based; conditions: in vivo
Method in brief: (§1)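 Male SD rats aged 8-10 weeks got 1 MBq [18F]tracer by tail vein in 0.1 mL. Groups of n = 4 were killed (CO2, then cervical fracture) at 0.25, 0.5, 1 and 4 h. Organs were weighed and gamma counted against a diluted standard of the injectate. Results are %ID per gram wet tissue, mean with standard deviation.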

[2] = Biodistribution in Sprague-Dawley rat testis assessed per gram of tissue at 1 MBq, iv after 1 hr; format: ADME, organism-based; conditions: in vivo; method in brief: as §1
Kidney [3] = test: Biodistribution in Sprague-Dawley rat kidney assessed per gram of tissue at 1 MBq, iv after 4 hrs; format: ADME, organism-based; conditions: in vivo; method in brief: as §1
Adrenal [4] = test: Biodistribution in Sprague-Dawley rat adrenals assessed per gram of tissue at 1 MBq, iv after 0.25 hrs; format: ADME, organism-based, Adrenal tissue; conditions: in vivo; method in brief: as §1
Liver [5] = test: Biodistribution in Sprague-Dawley rat liver assessed per gram of tissue at 1 MBq, iv after 0.5 hrs; format: ADME, organism-based; conditions: in vivo; method in brief: as §1
Kidney [6] = test: Biodistribution in Sprague-Dawley rat kidney assessed per gram of tissue at 1 MBq, iv after 1 hr; format: ADME, organism-based; conditions: in vivo; method in brief: as §1
Blood [7] = test: Biodistribution in Sprague-Dawley rat blood at 1 MBq, iv after 1 hr; format: ADME, organism-based; conditions: in vivo
Method in brief: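 Male SD rats, 8-10 weeks old, given 1 MBq [18F]radiotracer by tail-vein injection in 0.1 mL. Groups of 4 killed (CO2, then cervical fracture) at 0.25, 0.5, 1 and 4 h post-injection. Tissues weighed and gamma-counted against a diluted standard of the injected solution. Activity expressed as %ID per gram wet tissue.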

[8] = Ratio of drug level in olfactory bulb to blood in Sprague-Dawley rat at 1 MBq, iv; format: ADME
Method in brief: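 Same rat biodistribution as above: 1 MBq iv by tail vein, n = 4 per time point, 0.25-4 h, gamma counting as %ID/g. Ratio is the olfactory bulb radioactivity concentration divided by the blood concentration at each time.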

[9] = Metabolic stability in Sprague-Dawley rat frontal cortex assessed as drug remaining at 30 MBq after 4 hrs by Radio-HPLC analysis; format: ADME, tissue-based; conditions: read-out: Stability
Method in brief: (§2)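 Rats received 30 MBq tracer and were sampled at 0.25, 0.5, 1 and 4 h. Plasma was diluted with water containing unlabeled carrier and KF and injected directly. Frontal cortex or olfactory bulb was sonicated in acetonitrile/water 1:1 with carrier and KF, centrifuged, and the supernatant diluted. Radio-HPLC used a precolumn switched to C18 with a CH3CN/0.05 M sodium acetate pH 5.5 gradient. Result is % parent remaining.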

Femur [10] = test: Biodistribution in Sprague-Dawley rat femur at 1 MBq, iv after 0.25 hrs; format: ADME, organism-based; conditions: in vivo; method in brief: as §1
Kidney [11] = test: Biodistribution in Sprague-Dawley rat kidney assessed per gram of tissue at 1 MBq, iv after 0.25 hrs; format: ADME, organism-based; conditions: in vivo; method in brief: as §1
Heart [12] = test: Biodistribution in Sprague-Dawley rat heart assessed per gram of tissue at 1 MBq, iv after 1 hr; format: ADME, organism-based; conditions: in vivo; method in brief: as §1
Lung [13] = test: Biodistribution in Sprague-Dawley rat lungs assessed per gram of tissue at 1 MBq, iv after 1 hr; format: ADME, organism-based; conditions: in vivo; method in brief: as §1
Adrenal [14] = test: Biodistribution in Sprague-Dawley rat adrenals assessed per gram of tissue at 1 MBq, iv after 4 hrs; format: ADME, organism-based, Adrenal tissue; conditions: in vivo; method in brief: as §1
[15] = Metabolic stability in Sprague-Dawley rat frontal cortex assessed as drug remaining at 30 MBq after 0.25 hrs by Radio-HPLC analysis; format: ADME, tissue-based; conditions: read-out: Stability; method in brief: as §2
[16] = Biodistribution in Sprague-Dawley rat testis assessed per gram of tissue at 1 MBq, iv after 0.25 hrs; format: ADME, organism-based; conditions: in vivo; method in brief: as §1
Spleen [17] = test: Biodistribution in Sprague-Dawley rat spleen assessed per gram of tissue at 1 MBq, iv after 4 hrs; format: ADME, organism-based; conditions: in vivo; method in brief: as §1
[18] = Biodistribution in Sprague-Dawley rat testis assessed per gram of tissue at 1 MBq, iv after 0.5 hrs; format: ADME, organism-based; conditions: in vivo; method in brief: as §1
Liver [19] = test: Biodistribution in Sprague-Dawley rat liver assessed per gram of tissue at 1 MBq, iv after 4 hrs; format: ADME, organism-based; conditions: in vivo; method in brief: as §1
Liver [20] = test: Biodistribution in Sprague-Dawley rat liver assessed per gram of tissue at 1 MBq, iv after 1 hr; format: ADME, organism-based; conditions: in vivo; method in brief: as §1
Spleen [21] = test: Biodistribution in Sprague-Dawley rat spleen assessed per gram of tissue at 1 MBq, iv after 1 hr; format: ADME, organism-based; conditions: in vivo; method in brief: as §1
Heart [22] = test: Biodistribution in Sprague-Dawley rat heart assessed per gram of tissue at 1 MBq, iv after 0.25 hrs; format: ADME, organism-based; conditions: in vivo; method in brief: as §1
Kidney [23] = test: Biodistribution in Sprague-Dawley rat kidney assessed per gram of tissue at 1 MBq, iv after 0.5 hrs; format: ADME, organism-based; conditions: in vivo; method in brief: as §1
Liver [24] = test: Biodistribution in Sprague-Dawley rat liver assessed per gram of tissue at 1 MBq, iv after 0.25 hrs; format: ADME, organism-based; conditions: in vivo; method in brief: as §1
Adrenal [25] = test: Biodistribution in Sprague-Dawley rat adrenals assessed per gram of tissue at 1 MBq, iv after 0.5 hrs; format: ADME, organism-based, Adrenal tissue; conditions: in vivo; method in brief: as §1
Lung [26] = test: Biodistribution in Sprague-Dawley rat lungs assessed per gram of tissue at 1 MBq, iv after 0.25 hrs; format: ADME, organism-based; conditions: in vivo; method in brief: as §1
Heart [27] = test: Biodistribution in Sprague-Dawley rat heart assessed per gram of tissue at 1 MBq, iv after 0.5 hrs; format: ADME, organism-based; conditions: in vivo; method in brief: as §1
Heart [28] = test: Biodistribution in Sprague-Dawley rat heart assessed per gram of tissue at 1 MBq, iv after 4 hrs; format: ADME, organism-based; conditions: in vivo; method in brief: as §1
Spleen [29] = test: Biodistribution in Sprague-Dawley rat spleen assessed per gram of tissue at 1 MBq, iv after 0.5 hrs; format: ADME, organism-based; conditions: in vivo; method in brief: as §1
[30] = Biodistribution in Sprague-Dawley rat testis assessed per gram of tissue at 1 MBq, iv after 4 hrs; format: ADME, organism-based; conditions: in vivo; method in brief: as §1
[31] = Metabolic stability in Sprague-Dawley rat plasma assessed as drug remaining at 30 MBq after 4 hrs by Radio-HPLC analysis; format: ADME, cell-free; conditions: read-out: Stability; method in brief: as §2
Femur [32] = test: Biodistribution in Sprague-Dawley rat femur at 1 MBq, iv after 4 hrs; format: ADME, organism-based; conditions: in vivo; method in brief: as §1
Lung [33] = test: Biodistribution in Sprague-Dawley rat lungs assessed per gram of tissue at 1 MBq, iv after 0.5 hrs; format: ADME, organism-based; conditions: in vivo; method in brief: as §1
Adrenal [34] = test: Biodistribution in Sprague-Dawley rat adrenals assessed per gram of tissue at 1 MBq, iv after 1 hr; format: ADME, organism-based, Adrenal tissue; conditions: in vivo; method in brief: as §1
Spleen [35] = test: Biodistribution in Sprague-Dawley rat spleen assessed per gram of tissue at 1 MBq, iv after 0.25 hrs; format: ADME, organism-based; conditions: in vivo; method in brief: as §1
[36] = Metabolic stability in Sprague-Dawley rat olfactory bulb assessed as drug remaining at 30 MBq after 0.25 hrs by Radio-HPLC analysis; format: ADME, tissue-based; conditions: read-out: Stability; method in brief: as §2
[37] = Metabolic stability in Sprague-Dawley rat olfactory bulb assessed as drug remaining at 30 MBq after 4 hrs by Radio-HPLC analysis; format: ADME, tissue-based; conditions: read-out: Stability; method in brief: as §2
[38] = Displacement of [3H]flumazenil from central benzodiazepine receptor in rat brain cortex membrane; format: cell membranes
Method in brief: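 Rat brain cortex membranes (100-150 µg protein) were incubated in triplicate at 25 °C for 45 min with [3H]flumazenil (2 nM) and 7 ligand concentrations (10^-10 to 10^-5 M). Nonspecific binding was set with flumazenil 20 µM. Assays were filtered, washed with ice-cold Tris/HCl pH 7.4 and counted. Ki was derived from IC50 by Cheng-Prusoff.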

[39] = Lipophilicity, log p at pH 7.5; format: physicochemical; conditions: buffer
Method in brief: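 RP-HPLC on a C18 column with methanol/0.1 M phosphate buffer pH 7.5 (60/40) at 1 mL/min. Samples were dissolved in methanol. log P7.5 was estimated by comparing retention time with that of reference compounds of known log P.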

Blood [40] = test: Biodistribution in Sprague-Dawley rat blood at 1 MBq, iv after 0.25 hrs; format: ADME, organism-based; conditions: in vivo; method in brief: as §1
[41] = Metabolic stability in Sprague-Dawley rat plasma assessed as drug remaining at 30 MBq after 0.25 hrs by Radio-HPLC analysis; format: ADME, cell-free; conditions: read-out: Stability; method in brief: as §2
Blood [42] = test: Biodistribution in Sprague-Dawley rat blood at 1 MBq, iv after 4 hrs; format: ADME, organism-based; conditions: in vivo; method in brief: as §1

Row | Compound | Drug uptake (Lung [1]) [%ID] | Drug uptake [2] [%ID] | Drug uptake (Kidney [3]) [%ID] | Drug uptake (Adrenal [4]) [%ID] | Drug uptake (Liver [5]) [%ID] | Drug uptake (Kidney [6]) [%ID] | Drug uptake (Blood [7]) [% ID/g] | remaining at 4 h [9] [%] | Drug uptake (Femur [10]) [% ID/g] | Drug uptake (Kidney [11]) [%ID] | Drug uptake (Heart [12]) [%ID] | Drug uptake (Lung [13]) [%ID] | Drug uptake (Adrenal [14]) [%ID] | remaining at 0.25 h [15] [%] | Drug uptake [16] [%ID] | Drug uptake (Spleen [17]) [%ID] | Drug uptake [18] [%ID] | Drug uptake (Liver [19]) [%ID] | Drug uptake (Liver [20]) [%ID] | Drug uptake (Spleen [21]) [%ID] | other results
1 | CCN(CC)C(=O)Cc1c(-c2ccc(OCC[18F])cc2)nn2c(C)cc(C)nc12 [DPA-714 F-18] | 2.8 | 0.27 | 2.4 | 5.6 | 0.54 | 3.5 | 0.1 | 10 | 0.4 | 3.8 | 6.4 | 5.7 | 9.7 | 55 | 0.18 | 3.9 | 0.21 | 0.29 | 0.4 | 4.5 | Kp [8]: 2; Drug uptake (Heart [22]): 5.8 %ID; Drug uptake (Kidney [23]): 3.6 %ID; Drug uptake (Liver [24]): 0.63 %ID; Drug uptake (Adrenal [25]): 6.6 %ID; Drug uptake (Lung [26]): 14.6 %ID; Drug uptake (Heart [27]): 5.6 %ID; Drug uptake (Heart [28]): 4.3 %ID; Drug uptake (Spleen [29]): 4.7 %ID; Drug uptake [30]: 0.35 %ID; remaining at 4 h [31]: < 1%; Drug uptake (Femur [32]): 0.7 % ID/g; Drug uptake (Lung [33]): 8.8 %ID; Drug uptake (Adrenal [34]): 7.8 %ID; Drug uptake (Spleen [35]): 4.6 %ID; remaining at 0.25 h [36]: 80%; remaining at 4 h [37]: 40%
2 | CCN(CC)C(=O)Cc1c(-c2ccc(OCCCF)cc2)nn2c(C)cc(C)nc12 |  |  |  |  |  |  |  |  |  |  |  |  |  |  |  |  |  |  |  |  | Ki [38]: > 5 µM; logD [39]: 3.2
3 | CCN(CC)C(=O)Cc1c(-c2ccc(OCCC[18F])cc2)nn2c(C)cc(C)nc12 | 3.3 | 0.32 | 3.2 | 8 | 0.98 | 4.7 | 0.1 | 30 | 0.6 | 5.5 | 8.7 | 7.1 | 12.2 | 55 | 0.27 | 3.6 | 0.28 | 0.38 | 0.69 | 5.1 | Drug uptake (Blood [40]): 0.3 % ID/g; remaining at 0.25 h [41]: 10%; Drug uptake (Heart [22]): 9 %ID; Drug uptake (Kidney [23]): 4.9 %ID; Drug uptake (Liver [24]): 1.08 %ID; Drug uptake (Adrenal [25]): 7.9 %ID; Drug uptake (Lung [26]): 20 %ID; Drug uptake (Heart [27]): 9 %ID; Drug uptake (Heart [28]): 5.8 %ID; Drug uptake (Spleen [29]): 5.5 %ID; Drug uptake [30]: 0.43 %ID; Drug uptake (Femur [32]): 2.2 % ID/g; Drug uptake (Lung [33]): 12.4 %ID; Drug uptake (Adrenal [34]): 11 %ID; Drug uptake (Blood [42]): 0.1 % ID/g; Drug uptake (Spleen [35]): 5.5 %ID
4 | CCN(CC)C(=O)Cc1c(-c2ccc(OCCF)cc2)nn2c(C)cc(C)nc12 [DPA-714] |  |  |  |  |  |  |  |  |  |  |  |  |  |  |  |  |  |  |  |  | Ki [38]: > 5 µM; logD [39]: 2.5
